According to PMC7498158 (Journal of Medicinal Chemistry, 2020):

How the values were obtained:
Type in all cases: biochemical
[1] = molecular target: T1, PLAAT2 (Homo sapiens, UniProt Q9NWW9)
T1 sequence (Q9NWW9 1-162): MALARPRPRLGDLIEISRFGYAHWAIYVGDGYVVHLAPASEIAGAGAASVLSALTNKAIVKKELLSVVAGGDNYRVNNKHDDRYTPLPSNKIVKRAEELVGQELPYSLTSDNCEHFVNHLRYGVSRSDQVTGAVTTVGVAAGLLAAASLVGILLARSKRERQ
Summary of the method: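 Human PLAAT cDNA (C-terminal FLAG, pcDNA3.1) was PEI-transfected into HEK293T; cytosol came from a 100,000g spin. Cytosol was preincubated with test compound (30 min, rt), then MB064 (20 min, rt). Conditions: PLAAT2 0.25 μg/μL, 250 nM; PLAAT3 0.5 μg/μL, 250 nM; PLAAT4/5 1 μg/μL, 500 nM. In-gel fluorescence was normalized to Coomassie, in triplicate. Single-concentration screen or IC50 from dose–response curves.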

[2] = molecular target: T2, mABHD6 (Mus musculus, UniProt Q8R2Y0); assay: gel-based ABPP, mouse brain membrane proteome; conditions: 10 μM
T2 sequence (Q8R2Y0 1-336): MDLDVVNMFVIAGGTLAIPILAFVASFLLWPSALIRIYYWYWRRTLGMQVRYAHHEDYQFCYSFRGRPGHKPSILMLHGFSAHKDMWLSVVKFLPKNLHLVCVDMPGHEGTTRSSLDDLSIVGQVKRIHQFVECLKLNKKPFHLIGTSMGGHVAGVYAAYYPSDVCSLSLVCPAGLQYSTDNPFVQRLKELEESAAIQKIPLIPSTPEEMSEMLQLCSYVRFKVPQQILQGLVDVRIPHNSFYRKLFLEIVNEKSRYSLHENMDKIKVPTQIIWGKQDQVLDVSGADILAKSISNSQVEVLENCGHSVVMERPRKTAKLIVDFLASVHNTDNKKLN
Summary of the method: (§1)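 Mouse brain was dounce-homogenized in 20 mM HEPES pH 7.2 with DTT, MgCl2 and benzonase. The membrane pellet from ultracentrifugation (100,000g, 45 min, 4 °C) was used at 2 μg/μL. It was preincubated with test compound in DMSO (30 min, rt), then labeled with MB064 (250 nM) or FP-TAMRA (500 nM) for 15 min at rt. Samples ran on 10% SDS-PAGE; fluorescence was normalized to Coomassie staining.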

[3] = molecular target: hNAPE-PLD (Homo sapiens, UniProt Q6IQ20); assay: NAPE-PLD surrogate substrate; conditions: 10 μM
hNAPE-PLD, sequence (Q6IQ20 whole entry): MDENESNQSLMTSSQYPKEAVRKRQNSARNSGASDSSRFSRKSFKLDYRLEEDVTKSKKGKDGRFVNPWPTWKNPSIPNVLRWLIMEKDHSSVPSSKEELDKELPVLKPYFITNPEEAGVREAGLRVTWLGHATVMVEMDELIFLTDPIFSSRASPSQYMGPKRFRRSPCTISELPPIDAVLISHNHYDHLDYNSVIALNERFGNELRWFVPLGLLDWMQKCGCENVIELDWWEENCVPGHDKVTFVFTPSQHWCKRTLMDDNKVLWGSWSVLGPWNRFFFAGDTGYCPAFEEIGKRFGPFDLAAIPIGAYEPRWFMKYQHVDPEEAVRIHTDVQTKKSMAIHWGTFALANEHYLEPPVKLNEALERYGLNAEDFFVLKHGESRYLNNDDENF

[4] = molecular target: T3, mDAGLα (Mus musculus, UniProt Q6WQJ1); assay: gel-based ABPP, mouse brain membrane proteome; conditions: 10 μM
T3 sequence (Q6WQJ1 1-1044): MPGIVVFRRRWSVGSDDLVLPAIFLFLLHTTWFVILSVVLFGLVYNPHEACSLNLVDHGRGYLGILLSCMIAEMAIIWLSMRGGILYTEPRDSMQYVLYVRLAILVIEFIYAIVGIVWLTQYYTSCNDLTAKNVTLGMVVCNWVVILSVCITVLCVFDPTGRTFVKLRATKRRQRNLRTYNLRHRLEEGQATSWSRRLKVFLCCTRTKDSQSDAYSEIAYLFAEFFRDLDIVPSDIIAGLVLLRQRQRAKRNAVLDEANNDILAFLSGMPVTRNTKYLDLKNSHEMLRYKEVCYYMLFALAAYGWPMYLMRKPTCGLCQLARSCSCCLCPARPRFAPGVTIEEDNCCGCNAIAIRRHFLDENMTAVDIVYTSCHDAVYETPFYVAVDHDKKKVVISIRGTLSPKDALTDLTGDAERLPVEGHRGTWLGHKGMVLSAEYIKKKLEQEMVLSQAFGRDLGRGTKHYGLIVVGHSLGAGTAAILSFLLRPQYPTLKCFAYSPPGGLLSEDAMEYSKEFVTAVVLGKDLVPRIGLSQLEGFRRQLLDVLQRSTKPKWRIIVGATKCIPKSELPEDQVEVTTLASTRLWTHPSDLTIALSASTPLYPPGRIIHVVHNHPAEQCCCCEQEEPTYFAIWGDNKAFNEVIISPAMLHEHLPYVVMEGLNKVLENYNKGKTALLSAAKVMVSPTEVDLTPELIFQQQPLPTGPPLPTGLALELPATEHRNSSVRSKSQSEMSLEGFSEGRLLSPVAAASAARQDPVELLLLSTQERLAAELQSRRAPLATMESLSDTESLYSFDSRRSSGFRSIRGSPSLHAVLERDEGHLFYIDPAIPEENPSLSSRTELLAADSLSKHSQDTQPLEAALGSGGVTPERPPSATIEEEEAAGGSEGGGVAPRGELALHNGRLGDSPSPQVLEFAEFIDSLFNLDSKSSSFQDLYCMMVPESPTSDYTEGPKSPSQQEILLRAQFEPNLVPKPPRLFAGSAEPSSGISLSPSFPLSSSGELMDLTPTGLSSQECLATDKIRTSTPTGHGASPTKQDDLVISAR
Summary of the method: as §1

O=C(CCCc1ccccc1)C(=O)NCCc1ccc(Oc2ccccc2)cc1 [Compound 51, 2-Oxo-N-(4-phenoxyphenethyl)-5-phenylpentanamide]
higher potency for PLAAT2 than initial hit [1]: 10 fold | increase in activity/potency for PLAAT2 compared to 25 [1]: 10 fold | inhibition of ABHD6 (in words) [2]: not inhibited | inhibition of NAPE-PLD (in words) [3]: not inhibited | inhibition of DAGLα (in words) [4]: not inhibited
